From ChEMBL document CHEMBL1770123, “SPF32629A and SPF32629B: enantioselective synthesis, determination of absolute configuration, cytotoxicity and antibacterial evaluation” (Eur J Med Chem, 2011)
pIC50: −log10 of the molar value. Activity calls are given as the source filed them. The rule behind the calls is not given here.

Columns and labels:
[1] = tested on: A549; assay: Cytotoxicity against human A549 cells assessed as cell death at 2 ug after 48 hrs by MTT assay; format: functional
Procedure, shortened: (§1)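 A549 cells were grown in DMEM with 2 mmol L-glutamine, 10% FBS, penicillin (50 IU/mL) and streptomycin, at 37 °C and 5% CO2. 1×10^4 cells/well were plated and treated 24 h later with compound diluted in medium for 48 h. Controls were DMSO-matched and untreated wells. MTT 0.4 mg/mL in PBS was added for 4 h in the dark, then DMSO for 4 h. A540 was read and reported as % live cells relative to untreated.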

[2] = tested on: A549; assay: Cytotoxicity against human A549 cells assessed as cell death at 1 ug after 48 hrs by MTT assay; format: functional; procedure, shortened: as §1
[3] = tested on: A549; assay: Cytotoxicity against human A549 cells after 48 hrs by MTT assay; format: functional, cell-based; conditions: A549, 48 h
Procedure, shortened: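 A549 cells were kept in DMEM with 2 mM L-glutamine, 10% FBS, penicillin 50 IU/mL and streptomycin at 37 °C under 5% CO2. 1×10^4 cells per well were treated 24 h after seeding with compounds diluted in medium for 48 h. MTT (0.4 mg/mL in PBS) was added for 4 h in the dark, formazan was dissolved in DMSO for 4 h and absorbance read at 540 nm. Viability was expressed as % of untreated cells, and IC50 was derived.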

[4] = tested on: A549; assay: Cytotoxicity against human A549 cells assessed as cell death at 25 ug after 48 hrs by MTT assay; format: functional; procedure, shortened: as §1
[5] = tested on: A549; assay: Cytotoxicity against human A549 cells assessed as cell death at 5 ug after 48 hrs by MTT assay; format: functional; procedure, shortened: as §1
[6] = tested on: A549; assay: Cytotoxicity against human A549 cells assessed as cell death at 10 ug after 48 hrs by MTT assay; format: functional; procedure, shortened: as §1
[7] = tested on: Staphylococcus aureus; assay: Antimicrobial activity against methicillin-resistant Staphylococcus aureus strain 4 TB5G at 1000 ug/disc after 24 hrs by disc diffusion method; format: functional
Procedure, shortened: (§2)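 Disc diffusion on 2.4% Mueller-Hinton agar inoculated with the strain. Paper discs 6 mm across were loaded with test compound and placed on the agar. Plates were incubated at 37 °C for 24 h. Read-out was the diameter of the inhibition zone in mm.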

[8] = tested on: Salmonella typhimurium; assay: Antimicrobial activity against Salmonella Typhimurium at 500 ug/disc after 24 hrs by disc diffusion method; format: functional
[9] = tested on: Staphylococcus aureus; assay: Antimicrobial activity against methicillin-resistant Staphylococcus aureus strain 2 TB4G at 500 ug/disc after 24 hrs by disc diffusion method; format: functional; procedure, shortened: as §2
[10] = tested on: Staphylococcus aureus; assay: Antimicrobial activity against Staphylococcus aureus at 500 ug/disc after 24 hrs by disc diffusion method; format: functional; procedure, shortened: as §2
[11] = tested on: Listeria monocytogenes; assay: Antimicrobial activity against Listeria monocytogenes at 1000 ug/disc after 24 hrs by disc diffusion method; format: functional
[12] = tested on: Staphylococcus aureus; assay: Antimicrobial activity against methicillin-resistant Staphylococcus aureus strain 1 TB3G at 500 ug/disc after 24 hrs by disc diffusion method; format: functional; procedure, shortened: as §2
[13] = tested on: Bacillus subtilis; assay: Antimicrobial activity against Bacillus subtilis at 1000 ug/disc after 24 hrs by disc diffusion method; format: functional; conditions: read-out: DIZ
[14] = tested on: Salmonella typhimurium; assay: Antimicrobial activity against Salmonella Typhimurium at 1000 ug/disc after 24 hrs by disc diffusion method; format: functional
[15] = tested on: Staphylococcus epidermidis; assay: Antimicrobial activity against Staphylococcus epidermidis at 500 ug/disc after 24 hrs by disc diffusion method; format: functional
[16] = tested on: Staphylococcus aureus; assay: Antimicrobial activity against methicillin-resistant Staphylococcus aureus strain 1 TB3G at 1000 ug/disc after 24 hrs by disc diffusion method; format: functional; procedure, shortened: as §2
[17] = tested on: Staphylococcus aureus; assay: Antimicrobial activity against Staphylococcus aureus at 1000 ug/disc after 24 hrs by disc diffusion method; format: functional
[18] = tested on: Staphylococcus aureus; assay: Antimicrobial activity against methicillin-resistant Staphylococcus aureus strain 4 TB5G at 500 ug/disc after 24 hrs by disc diffusion method; format: functional; procedure, shortened: as §2
[19] = tested on: Klebsiella pneumoniae; assay: Antimicrobial activity against Klebsiella pneumoniae at 500 ug/disc after 24 hrs by disc diffusion method; format: functional; conditions: read-out: DIZ
[20] = tested on: Escherichia coli; assay: Antimicrobial activity against Escherichia coli at 1000 ug/disc after 24 hrs by disc diffusion method; format: functional; conditions: read-out: DIZ
[21] = tested on: Staphylococcus epidermidis; assay: Antimicrobial activity against Staphylococcus epidermidis at 1000 ug/disc after 24 hrs by disc diffusion method; format: functional
[22] = tested on: Staphylococcus aureus; assay: Antimicrobial activity against methicillin-resistant Staphylococcus aureus strain 2 TB4G at 1000 ug/disc after 24 hrs by disc diffusion method; format: functional; procedure, shortened: as §2
[23] = tested on: Klebsiella pneumoniae; assay: Antimicrobial activity against Klebsiella pneumoniae at 1000 ug/disc after 24 hrs by disc diffusion method; format: functional; conditions: read-out: DIZ
[24] = tested on: Listeria monocytogenes; assay: Antimicrobial activity against Listeria monocytogenes at 500 ug/disc after 24 hrs by disc diffusion method; format: functional
[25] = tested on: Escherichia coli; assay: Antimicrobial activity against Escherichia coli at 500 ug/disc after 24 hrs by disc diffusion method; format: functional; conditions: read-out: DIZ
[26] = tested on: Bacillus subtilis; assay: Antimicrobial activity against Bacillus subtilis at 500 ug/disc after 24 hrs by disc diffusion method; format: functional; conditions: read-out: DIZ
[27] = Salmonella enterica subsp. enterica serovar Typhimurium
[28] = Salmonella enterica, read-out: DIZ

SMILES | Activity [1] | Activity [2] | pIC50 [3] | Activity [4] | Activity [5] | Activity [6] | diameter of the inhibition zone (DIZ) [7] | diameter of the inhibition zone (DIZ) [10] | diameter of the inhibition zone (DIZ) [11] | diameter of the inhibition zone (DIZ) [12] | zone of inhibition at 1000 µg/disc [13] | diameter of the inhibition zone (DIZ) [16] | diameter of the inhibition zone (DIZ) [17] | diameter of the inhibition zone (DIZ) [18] | zone of inhibition at 500 µg/disc [19] | zone of inhibition at 1000 µg/disc [20] | zone of inhibition at 1000 µg/disc [23] | diameter of the inhibition zone (DIZ) [24] | zone of inhibition at 500 µg/disc [25] | zone of inhibition at 500 µg/disc [26] | other results
COc1cc([C@@H]2c3cc4c(cc3[C@@H](O[C@@H]3O[C@@H]5CO[C@@H](C)O[C@H]5[C@H](O)[C@H]3O)[C@H]3COC(=O)[C@H]23)OCO4)cc(OC)c1O [ETOPOSIDE] | 9.12% | 5.54% | 4.96 | 69.48% | 25.91% | 55.33% |  |  |  |  |  |  |  |  |  |  |  |  |  |  | 
CC(C)CC(=O)O[C@@H](c1ccccc1)c1cc(O)cc(=O)[nH]1 | 27.71% | 9.96% | 4.96 | 63.2% | 38.96% | 47.62% | inactive | inactive | inactive | inactive | 23 mm | inactive | inactive | inactive | 15 mm | 26 mm | 25 mm | inactive | 16 mm | 13 mm | diameter of the inhibition zone (DIZ) [8, 27]: inactive; zone of inhibition at 500 µg/disc ([9]; read-out: DIZ): 14 mm; diameter of the inhibition zone (DIZ) [14, 27]: inactive; diameter of the inhibition zone (DIZ) [15]: inactive; diameter of the inhibition zone (DIZ) [21]: inactive; zone of inhibition at 1000 µg/disc ([22]; read-out: DIZ): 26 mm
CC(C)CC(=O)O[C@H](c1ccccc1)c1cc(O)cc(=O)[nH]1 | 18.59% | 3.13% | 5.00 | 75.78% | 48.82% | 50.39% | inactive | inactive | inactive | inactive | 19 mm | inactive | inactive | inactive | 14 mm | 20 mm | 24 mm | inactive | 13 mm | 10 mm | zone of inhibition at 500 µg/disc [8, 28]: 12 mm; diameter of the inhibition zone (DIZ) [9]: inactive; zone of inhibition at 1000 µg/disc [14, 28]: 20 mm; zone of inhibition at 500 µg/disc ([15]; read-out: DIZ): 8 mm; zone of inhibition at 1000 µg/disc ([21]; read-out: DIZ): 17 mm; diameter of the inhibition zone (DIZ) [22]: inactive
